These results are taken from ChEMBL document CHEMBL1153560, “In vitro activities of doripenem and six comparator drugs against 423 aerobic and anaerobic bacterial isolates from infected diabetic foot wounds” (2008).

For the assay, the system named is Clostridium perfringens. Nature of the assay: Antibacterial activity against Clostridium perfringens isolated from patient with diabetic foot infection assessed as percent resistant isolates after 44 to 48 hrs by agar dilution method. The format is functional. Summed up: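 Agar dilution per CLSI M11-A7. Twofold drug dilutions made on the test day and added to molten agar. Replicator-applied inoculum of 10^5 CFU/spot. Drug-free control plates inoculated before and after each drug set. Incubation at 37°C for 44 to 48 h, anaerobic chamber. MIC taken as the lowest concentration giving no growth or a marked change in growth versus controls.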

In the case of `C[C@@H](O)[C@H]1C(=O)N2C(C(=O)O)=C(SCCNC=N)C[C@H]12` [IMIPENEM ANHYDROUS], the Activity is listed as 0%.

In the case of `C[C@@H](O)[C@H]1C(=O)N2C(C(=O)O)=C(S[C@@H]3CN[C@H](C(=O)N(C)C)C3)[C@H](C)[C@H]12` [MEROPENEM], the Activity is 0%. For `C[C@@H](O)[C@H]1C(=O)N2C(C(=O)O)=C(S[C@@H]3CN[C@H](CNS(N)(=O)=O)C3)[C@H](C)[C@H]12` [DORIPENEM], the Activity was 0%. `Cc1ncc([N+](=O)[O-])n1CCO` [METRONIDAZOLE]: the Activity came out at 0%. The result for `C[C@@H](O)[C@H]1C(=O)N2C(C(=O)O)=C(S[C@@H]3CN[C@H](C(=O)Nc4cccc(C(=O)O)c4)C3)[C@H](C)[C@H]12` [ERTAPENEM] reads 0%; that for `CCC[C@@H]1C[C@@H](C(=O)N[C@@H]([C@H]2O[C@H](SC)[C@H](O)[C@@H](O)[C@H]2O)[C@H](C)Cl)N(C)C1` [CLINDAMYCIN], 0%.
